Assay results: ChEMBL document CHEMBL5058577, “EUbOPEN Chemogenomics Library 2 (Multiplex)” (2022)

Test system: Fibroblast
Test: Multiplex assay against human fibroblast
Type: toxicity, cell-based
Summary of the method: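 At seeding, live cells were stained with Hoechst33342, BioTracker Green Microtubule Cytoskeleton Dye, MitoTracker Red and Annexin V Alexa Fluor 680. After compound addition they were imaged on a CQ1 microscope at 37°C and 5% CO2, and CellPathfinder machine-learning gating sorted them into Hoechst high-intensity objects or normal cells, with normal cells further split into healthy, pyknosed or fragmented nuclei and pyknosed cells into mitotic or apoptotic. Tubulin, mitochondrial-mass and membrane-permeability phenotypes are given as per cents of cells with healthy nuclei.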

[1] = 12 h, 1 µM, compound concentration 1 uM, replicate 1
[2] = 12 h, 1 µM, compound concentration 1 uM, replicate 2
[3] = 12 h, 10 µM, compound concentration 10 uM, replicate 1
[4] = 12 h, 10 µM, compound concentration 10 uM, replicate 2
[5] = 24 h, 1 µM, compound concentration 1 uM, replicate 1
[6] = 24 h, 1 µM, compound concentration 1 uM, replicate 2
[7] = 24 h, 10 µM, compound concentration 10 uM, replicate 1
[8] = 24 h, 10 µM, compound concentration 10 uM, replicate 2
[9] = 48 h, 1 µM, compound concentration 1 uM, replicate 1
[10] = 48 h, 1 µM, compound concentration 1 uM, replicate 2
[11] = 48 h, 10 µM, compound concentration 10 uM, replicate 1
[12] = 48 h, 10 µM, compound concentration 10 uM, replicate 2

## CCCCC1=NC2(CCCC2)C(=O)N1Cc1ccc(-c2ccccc2-c2nnn[nH]2)cc1 [IRBESARTAN]
[1]
  Population Apoptotic (%): 40%
  Population Fragmented Nuclei (%): 14%
  Population Healthy Nuclei (%): 67%
  Population Hoechst High Intensity Objects (%): 1%
  Population Membrane Permeable-Phenotype (%): 0%
  Population Mitochondria Different-Phenotype (%): 5%
  Population Mitotic Cells (%): 59%
  Population Normal (%): 98%
  Population Pyknosed Nuclei (%): 17%
  Population Tubulin-Different-Phenotype (%): 28%
  Total Cell Count: 159
[2]
  Population Apoptotic (%): 38%
  Population Fragmented Nuclei (%): 24%
  Population Healthy Nuclei (%): 55%
  Population Hoechst High Intensity Objects (%): 3%
  Population Membrane Permeable-Phenotype (%): 7%
  Population Mitochondria Different-Phenotype (%): 2%
  Population Mitotic Cells (%): 61%
  Population Normal (%): 96%
  Population Pyknosed Nuclei (%): 20%
  Population Tubulin-Different-Phenotype (%): 43%
  Total Cell Count: 187
[3]
  Population Apoptotic (%): 60%
  Population Fragmented Nuclei (%): 11%
  Population Healthy Nuclei (%): 74%
  Population Hoechst High Intensity Objects (%): 3%
  Population Membrane Permeable-Phenotype (%): 3%
  Population Mitochondria Different-Phenotype (%): 4%
  Population Mitotic Cells (%): 40%
  Population Normal (%): 96%
  Population Pyknosed Nuclei (%): 13%
  Population Tubulin-Different-Phenotype (%): 37%
  Total Cell Count: 151
[4]
  Population Apoptotic (%): 45%
  Population Fragmented Nuclei (%): 32%
  Population Healthy Nuclei (%): 48%
  Population Hoechst High Intensity Objects (%): 7%
  Population Membrane Permeable-Phenotype (%): 12%
  Population Mitochondria Different-Phenotype (%): 3%
  Population Mitotic Cells (%): 54%
  Population Normal (%): 92%
  Population Pyknosed Nuclei (%): 18%
  Population Tubulin-Different-Phenotype (%): 53%
  Total Cell Count: 129
[5]
  Population Apoptotic (%): 47%
  Population Fragmented Nuclei (%): 19%
  Population Healthy Nuclei (%): 69%
  Population Hoechst High Intensity Objects (%): 2%
  Population Membrane Permeable-Phenotype (%): 1%
  Population Mitochondria Different-Phenotype (%): 3%
  Population Mitotic Cells (%): 52%
  Population Normal (%): 97%
  Population Pyknosed Nuclei (%): 10%
  Population Tubulin-Different-Phenotype (%): 22%
  Total Cell Count: 170
[6]
  Population Apoptotic (%): 31%
  Population Fragmented Nuclei (%): 25%
  Population Healthy Nuclei (%): 57%
  Population Hoechst High Intensity Objects (%): 3%
  Population Mitochondria Different-Phenotype (%): 0%
  Population Mitotic Cells (%): 68%
  Population Normal (%): 96%
  Population Pyknosed Nuclei (%): 16%
  Population Tubulin-Different-Phenotype (%): 40%
  Total Cell Count: 183
[7]
  Population Apoptotic (%): 56%
  Population Fragmented Nuclei (%): 9%
  Population Healthy Nuclei (%): 74%
  Population Hoechst High Intensity Objects (%): 1%
  Population Membrane Permeable-Phenotype (%): 3%
  Population Mitochondria Different-Phenotype (%): 7%
  Population Mitotic Cells (%): 44%
  Population Normal (%): 98%
  Population Pyknosed Nuclei (%): 16%
  Population Tubulin-Different-Phenotype (%): 37%
  Total Cell Count: 155
[8]
  Population Apoptotic (%): 45%
  Population Fragmented Nuclei (%): 36%
  Population Healthy Nuclei (%): 47%
  Population Hoechst High Intensity Objects (%): 2%
  Population Membrane Permeable-Phenotype (%): 8%
  Population Mitochondria Different-Phenotype (%): 5%
  Population Mitotic Cells (%): 55%
  Population Normal (%): 97%
  Population Tubulin-Different-Phenotype (%): 60%
  Total Cell Count: 125
[9]
  Population Apoptotic (%): 60%
  Population Fragmented Nuclei (%): 21%
  Population Healthy Nuclei (%): 69%
  Population Hoechst High Intensity Objects (%): 3%
  Population Membrane Permeable-Phenotype (%): 0%
  Population Mitochondria Different-Phenotype (%): 4%
  Population Mitotic Cells (%): 40%
  Population Normal (%): 96%
  Population Pyknosed Nuclei (%): 8%
  Population Tubulin-Different-Phenotype (%): 31%
  Total Cell Count: 173
[10]
  Population Apoptotic (%): 55%
  Population Fragmented Nuclei (%): 31%
  Population Healthy Nuclei (%): 58%
  Population Hoechst High Intensity Objects (%): 2%
  Population Membrane Permeable-Phenotype (%): 2%
  Population Mitochondria Different-Phenotype (%): 1%
  Population Mitotic Cells (%): 44%
  Population Normal (%): 97%
  Population Pyknosed Nuclei (%): 10%
  Population Tubulin-Different-Phenotype (%): 39%
  Total Cell Count: 178
[11]
  Population Apoptotic (%): 61%
  Population Fragmented Nuclei (%): 14%
  Population Healthy Nuclei (%): 66%
  Population Hoechst High Intensity Objects (%): 2%
  Population Membrane Permeable-Phenotype (%): 1%
  Population Mitochondria Different-Phenotype (%): 5%
  Population Mitotic Cells (%): 38%
  Population Normal (%): 97%
  Population Pyknosed Nuclei (%): 18%
  Population Tubulin-Different-Phenotype (%): 38%
  Total Cell Count: 141
[12]
  Population Apoptotic (%): 37%
  Population Fragmented Nuclei (%): 37%
  Population Healthy Nuclei (%): 48%
  Population Hoechst High Intensity Objects (%): 0%
  Population Membrane Permeable-Phenotype (%): 3%
  Population Mitochondria Different-Phenotype (%): 1%
  Population Mitotic Cells (%): 62%
  Population Normal (%): 99%
  Population Pyknosed Nuclei (%): 13%
  Population Tubulin-Different-Phenotype (%): 58%
  Total Cell Count: 117
